High-throughput results deposited in PubChem by Johns Hopkins Ion Channel Center.
Compounds with a hit are over-represented: about 3.5% of the library has one in this group of screens.
MrgX1 allo act – human MrgX1 positive allosteric modulation, primary screen; MrgX1-HEK293, Fluo-4 calcium flux, FDSS; hits give high values; hit rate 0.63% among 310,000; Q96LB2; B-score at 10 µM;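 active = plate-corrected calcium response at least 3 library SD above typical, normal starting fluorescence, not activating the receptor alone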;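 also: compound read alongside a low EC10 to EC30 dose of BAM8-22 agonist; peak minus trough fluorescence over baseline measured at the second addition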
Target sequence (Q96LB2 whole entry, looked up): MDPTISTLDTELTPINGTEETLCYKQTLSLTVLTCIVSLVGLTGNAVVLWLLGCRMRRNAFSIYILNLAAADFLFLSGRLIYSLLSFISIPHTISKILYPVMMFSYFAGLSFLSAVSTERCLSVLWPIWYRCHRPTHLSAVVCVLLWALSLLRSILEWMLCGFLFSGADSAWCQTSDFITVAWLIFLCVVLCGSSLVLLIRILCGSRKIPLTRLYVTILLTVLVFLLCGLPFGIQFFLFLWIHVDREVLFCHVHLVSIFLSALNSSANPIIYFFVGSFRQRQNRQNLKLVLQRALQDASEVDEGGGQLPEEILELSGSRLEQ
RGS4 pot – RGS4 potentiation or activation | B-score at 10 µM | HEK293 M3R/inducible RGS4, carbachol calcium flux Fluo4; hits give low values | hit rate 0.92% among 310,000;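 active = B-score of the integrated calcium signal more than 4 SD below the library mean, with starting fluorescence not abnormally high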;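 also: negative B-score means reduced calcium response which marks RGS4 activation or potentiation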
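Material: Inducible-RGS4 HEK293 cells carrying M3 receptor; also added: carbachol at ECmax as muscarinic agonist stimulus; incubation: compound preincubation 20 min at room temperature before agonist; signal: Fluo4-AM (2 µM) calcium-flux fluorescence, kinetic read; measure: integrated calcium ratio converted to B score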
MrgX1 antag – blocks BAM8-22 activation of human MrgX1 receptor; hit rate 1.3% among 310,000; MRGX1-HEK293 calcium flux, Fluo-4, BAM8-22 antagonism; hits give low values; B-score at 10 µM;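 active = calcium-response B-score plate-corrected more than 3 library SD below zero, starting fluorescence within 5 deviations, no agonist response on first addition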;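 also: peak minus trough fluorescence over baseline after final BAM8-22 challenge near maximal dose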
RGS4 inh – inhibitors of human RGS4; P49798; HEK293 M3R/RGS4 inducible, Fluo-4 calcium flux; hits give high values; triggered by carbachol at its EC20; B-score at 10 µM; hit rate 0.45% among 310,000;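 active = B-score, a plate-corrected calcium signal, over three deviations above library mean, with baseline fluorescence within five deviations of library mean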;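 also: RGS4 expression induced by doxycycline in cells with stable M3 receptor; B-score is computed from the integrated fluorescence ratio over baseline after carbachol; higher B-score means a larger calcium signal and so more RGS4 inhibition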
Target sequence (P49798 whole entry, looked up): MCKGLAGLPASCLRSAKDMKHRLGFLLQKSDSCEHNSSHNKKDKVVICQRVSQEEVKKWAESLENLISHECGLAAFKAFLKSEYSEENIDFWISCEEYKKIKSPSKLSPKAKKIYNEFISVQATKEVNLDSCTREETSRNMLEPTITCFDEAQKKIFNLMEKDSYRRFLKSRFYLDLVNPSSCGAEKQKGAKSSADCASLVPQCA
MrgX1 agonist – activates human MrgX1 receptor signaling; MrgX1-HEK293 cells, Fluo-4 calcium fluorescence, agonist mode; hits give high values; hit rate 0.44% among 310,000; Q96LB2; B-score at 10 µM; AID 588627;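 active = calcium response B-score plate-corrected fluorescence ratio at least 3 library SD, with starting fluorescence B-score inside 5 SD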
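times = overnight plating, then 30 min 37 °C plus 30 min room-temperature dye loading | assay system = stable human MrgX1 HEK293 cell line | input = fifteen thousand cells per well | signal = kinetic calcium dye fluorescence, Fluo-4 NW | dosing = compound delivered in addition one of three | read-out = B-scored fluorescence response ratio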
Numbers stand for hits; 0 = inactive; - = no result shown.

SMILES | MrgX1 allo act | RGS4 pot | MrgX1 antag | RGS4 inh | MrgX1 agonist
CC(=O)NCc1ccc(C(=O)CCl)s1 | 0 | 0 | 0 | 0 | 0
CC(C)(C)c1ccc(/C=N/NC(=O)C[n+]2ccccc2)cc1 | 0 | -7.13 | 0 | 0 | 0
c1ccc(-c2c(-c3ccccc3)n(Cc3ccco3)c3ncnc(NCCCn4ccnc4)c23)cc1 | 0 | -8.5 | 0 | 0 | 0
COc1ccc(CCNC(=O)CN(Cc2ccc(Cl)cc2)S(C)(=O)=O)cc1 | 0 | 0 | 0 | 0 | 0
CN1/C(=C/C2CC(=O)N(c3cccc4ccccc34)C2=O)C(C)(C)c2ccccc21 (configuration not stated) | 0 | 0 | 0 | 0 | 0
COc1ccc(O)c(/C=C2/SC(=S)N(Cc3ccccc3)C2=O)c1 | 0 | 0 | -5.07 | 0 | 0
CC[n+]1c(/C=C/Nc2ccccc2)oc2ccc(OC)cc21 | 0 | 0 | -7.41 | 0 | 0
CC(=O)c1cccc(NC(=O)c2ccccc2N(Cc2ccccc2)S(C)(=O)=O)c1 | 0 | 0 | 0 | 0 | 0
COCCNC(=O)c1ccc(CN2CCc3ccccc3C2)cc1 | 0 | 0 | 0 | 0 | 0
CCC(=O)c1ccc(OCC(O)CN(CCc2ccccc2)Cc2ccccc2)cc1 (configuration not stated) | 0 | -8.35 | 0 | 0 | 0
CCCCOc1ccc(CSC2=NCCN2)cc1[N+](=O)[O-] | 0 | 0 | 0 | 0 | 27.9
CC1CCN(Cc2cc(=O)oc3cc4c(cc23)CCCC4)CC1 | 8.5 | 0 | 0 | 0 | 0
CN(C)N1C(N)=C(C#N)C(c2cccnc2)C2=C1CC(C)(C)CC2=O (configuration not stated) | 0 | 0 | -4.84 | 0 | 0
COc1ccc(C)cc1N(C(=O)c1snc(C(N)=O)c1N)C(C(=O)NC1CCCCC1)c1ccc(C)o1 (configuration not stated) | - | 0 | - | 0 | -
COc1ccc(-n2c(O)c(/C=C3\C=Nc4ccccc43)c(=O)[nH]c2=O)cc1 | - | 0 | - | 0 | -
O=C(CNc1cc(S(=O)(=O)N2CCOCC2)ccc1N1CCCC1)NCc1ccco1 | 0 | 0 | 0 | 0 | 0
CCCOc1ccc(C(=O)NCc2ccco2)cc1 | 0 | 0 | 0 | 0 | 0
O=[N+]([O-])c1ccc(N/N=C/c2ccc[nH]2)cc1 | 0 | - | 0 | - | 27.1
Cc1ccc2oc(=O)c3cc(C(=O)NCCCN4C(C)CCCC4C)sc3c2c1 (configuration not stated) | 0 | 0 | 0 | 0 | 0
CCn1nc(C)c(CNCc2cn[nH]c2-c2cc3ccccc3o2)c1C | 0 | 0 | 0 | 0 | 0
CC[n+]1c(/C=C/N(C)c2ccccc2)oc2ccc(F)cc21 | 0 | 0 | -4.7 | 0 | 0
C/C(=N/NC(=O)c1ccncc1)C1=C(O)CC(C)(C)CC1=O | 0 | 0 | -4.7 | 0 | 0
Cc1ccc(S(=O)(=O)N2CCN(C(=O)CCn3cncn3)CC2)cc1C | 0 | 0 | 0 | 0 | 0
N#C/C(C(=O)Nc1ccc(Cl)cc1)=C(/S)Nc1ccccc1 | 0 | 0 | 0 | 0 | 0
CCCN(CCC)CCCNC(=S)Nc1ccc2nc(N3CCN(C)CC3)cc(C)c2c1 | 0 | 0 | 0 | 0 | 29
SMILES | MrgX1 allo act | RGS4 pot | MrgX1 antag | RGS4 inh | MrgX1 agonist
CCc1cc(-c2[nH]ncc2-c2ccc3c(c2)OCO3)c(O)cc1O | 0 | 0 | 0 | 0 | 0
O=C(Nc1nc(-c2cc(F)ccc2F)cs1)C1=COCCO1 | 0 | 0 | -5.06 | 0 | 0
Cc1nc(-c2cccc(NC(=O)c3cccs3)c2)cs1 | 0 | 0 | 0 | 0 | 0
N#CCS(=O)(=O)c1ccccc1 | 0 | 0 | 0 | 0 | 0
Cc1ccc(-c2nc3cc(N)ccc3o2)cc1 | 0 | 0 | 0 | 0 | 0
Cc1nn2c(-c3cccc(NC(=O)CSc4nc5ccccc5o4)c3)nnc2c2ccccc12 | 0 | -7.9 | 0 | 0 | 0
Cc1ccc(C(C)C)c(OCc2nn(CC(=O)c3ccc(OC(F)F)cc3)c3[n+]2CCCCC3)c1 | 0 | 0 | -5.52 | 0 | 0
Cc1ccc(C(=O)NNC(=S)NC(=O)c2ccccc2)cc1 | 0 | 0 | 0 | 0 | 139
CCC(C)NC(=O)c1ccc(CN2CCc3ccccc3C2)cc1 (configuration not stated) | 0 | -7.47 | 0 | 0 | 0
O=C(CSc1nc2ccccc2c(=O)[nH]1)Nc1ccc(N2CCOCC2)c(Cl)c1 | 0 | 0 | 0 | 0 | 0
O=C(NCc1cccc(Cl)c1)c1cccc(OC2CCN(C(=O)C3CC3)CC2)c1 | 0 | 0 | -5.65 | 0 | 0
COc1ccc(-n2nc3c(N4CCC(C(=O)N5CCC(C)CC5)CC4)nnc(C)c3c2C)cc1 | 0 | -6.98 | 0 | 0 | 0
CCCCCCNC(=O)CCc1nc2cccnc2n1Cc1ccc(OC)cc1 | 0 | 0 | 0 | 0 | 0
Cc1cc(Nc2ccccc2)nc(NCc2ccccc2)n1 | 0 | 0 | 0 | 0 | 0
CCCCN(C)CCNC(=O)c1cc2c(-c3cccc(OC)c3)nn(C)c2s1 | 0 | 0 | 0 | 0 | 0
Cc1ncc(CO)c(/C=N/NC(=O)c2ccc(Br)cc2)c1O | 0 | 0 | 0 | 8.44 | 0
Cc1nnc2ccc(-c3cccc(NS(=O)(=O)c4ccccc4Cl)c3)nn12 | 0 | 0 | 0 | 0 | 0
CCc1nnc(NC(=O)CSc2nccn2-c2cccc(C)c2)s1 | 0 | 0 | 0 | 0 | 0
N#C/C(=C\c1ccccc1)C(=O)Nc1nncs1 | 8 | 0 | 0 | 0 | 0
CC1CCN(CC(C)OC(=O)c2ccc3c(c2)OCCO3)CC1 (configuration not stated) | 0 | -7.3 | 0 | 0 | 0
COC(=O)c1cc2c(=O)c3ccccc3oc2nc1/C=C/N(C)C | 0 | 0 | 0 | 0 | 67.5
COc1ccccc1-n1cc(CN2CCN(CC(C)C)C(CCO)C2)cn1 (configuration not stated) | 0 | 0 | -5.8 | 0 | 0
COc1ccccc1CNC(=O)c1nn(-c2ccc(C)cc2)c(=O)c2c1c1ccccc1n2C | 0 | 0 | -8 | 0 | 0
Cc1ccc(NCC(=O)N/N=C\c2ccc[nH]2)cc1 | 0 | 0 | 0 | 0 | 0
O=C(N[C@@H](Cc1ccccc1)C(=O)O)c1c(F)c(F)c(F)c(F)c1F | 0 | 0 | 0 | 0 | 0
O=C(O)c1c2c(nc3ccccc13)/C(=C/c1ccccc1[N+](=O)[O-])CCC2 | 0 | 0 | 0 | 0 | 0
C/C(=N\Nc1cc(C(F)(F)F)ccc1Cl)c1ccncc1 | 0 | -7.6 | 0 | 0 | 0
Cc1nnc(NC(=O)c2ccc(S(=O)(=O)N3CC(C)OC(C)C3)cc2)o1 (configuration not stated) | 0 | 0 | 0 | 0 | 0
O=C1CCC([N+](=O)[O-])C(c2cc3c(cc2Cl)OCO3)N1 (configuration not stated) | 0 | 0 | -4.5 | 0 | 0
